Converted amounts (≈) assume the structure as drawn.
What was measured:
[1] = test system: Mycolicibacterium smegmatis; assay: Antimycobacterial activity against Mycobacterium smegmatis ATCC 14468 by agar dilution method; assay type: functional
Outline: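 MC² (M. smegmatis) growth inhibition; MIC99 taken as the lowest concentration giving complete inhibition of bacterial growth, in µM.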

[2] = test system: Mycobacterium tuberculosis; assay: Antimycobacterial activity against Mycobacterium tuberculosis H37Rv by agar dilution method; assay type: functional
Outline: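 MIC99 was taken as the lowest concentration giving complete inhibition of bacterial growth.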

DNA gyrase subunit A = DNA gyrase subunit A (Mycolicibacterium smegmatis, UniProt Q59556); assay: Inhibition of Mycobacterium smegmatis DNA gyrase
Sequence of DNA gyrase subunit A (Q59556 whole entry): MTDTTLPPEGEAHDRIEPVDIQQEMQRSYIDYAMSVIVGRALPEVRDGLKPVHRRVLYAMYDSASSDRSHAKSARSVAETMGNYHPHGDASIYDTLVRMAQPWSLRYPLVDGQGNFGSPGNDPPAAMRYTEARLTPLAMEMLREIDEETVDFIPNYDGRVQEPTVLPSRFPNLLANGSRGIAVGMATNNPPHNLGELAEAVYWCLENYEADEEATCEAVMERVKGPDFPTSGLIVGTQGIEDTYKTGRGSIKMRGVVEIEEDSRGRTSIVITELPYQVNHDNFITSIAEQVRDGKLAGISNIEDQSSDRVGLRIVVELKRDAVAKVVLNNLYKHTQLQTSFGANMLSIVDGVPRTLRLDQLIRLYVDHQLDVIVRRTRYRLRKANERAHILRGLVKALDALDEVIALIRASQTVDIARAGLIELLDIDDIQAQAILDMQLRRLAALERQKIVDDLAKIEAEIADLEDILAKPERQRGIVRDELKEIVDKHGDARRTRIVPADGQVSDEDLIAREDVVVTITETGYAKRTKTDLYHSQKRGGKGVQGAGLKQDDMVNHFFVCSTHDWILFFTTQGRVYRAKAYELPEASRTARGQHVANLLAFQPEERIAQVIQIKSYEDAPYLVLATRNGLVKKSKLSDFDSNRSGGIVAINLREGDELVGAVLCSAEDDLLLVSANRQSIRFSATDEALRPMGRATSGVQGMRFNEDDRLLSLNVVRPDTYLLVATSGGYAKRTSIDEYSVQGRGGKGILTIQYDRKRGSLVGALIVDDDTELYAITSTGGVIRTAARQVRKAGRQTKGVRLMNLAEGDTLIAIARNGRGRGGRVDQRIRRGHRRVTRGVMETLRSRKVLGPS
Outline: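 Inhibition of DNA supercoiling by M. smegmatis (MC²) gyrase, run under standard assay conditions. Varying compound amounts were tested against a fixed amount of enzyme, and IC50 was derived from that series. Relaxed circular DNA served as marker, 5% DMSO as solvent control, and moxifloxacin at 5 µg/mL as positive control.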

Vero = assay: Cytotoxicity against african green monkey Vero cells after 72 hrs by MTT assay; assay type: cell-based; settings: Chlorocebus sabaeus
Outline: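 Vero cells exposed for 72 h; tested up to 62.5 µg/mL. Viability was read as cellular conversion of MTT to formazan, and IC50 was reported in µM.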

Mus musculus [3] = assay: Phototoxic effect in UV light irradiated mouse assessed as number of mouse bearing erythema at 140 mg/kg, after 4 hrs relative to control; assay type: ADME, organism-based; set-up: dose 140 mg/kg; settings: in vivo
Outline: (§1)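 Mice received 140 mg/kg and were UV-irradiated immediately after dosing, irradiation ending at 4 h. Both ears were scored for erythema at 0, 4, 24, 48, 72 and 96 h, counted as the number of mice with erythema. Vehicle control was 0.5% aqueous sodium carboxymethylcellulose at 10 mL/kg.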

Mus musculus [4] = assay: Phototoxic effect in UV light irradiated mouse assessed as ear thickness at 140 mg/kg, after 24 hrs relative to control; assay type: ADME, organism-based; set-up: dose 140 mg/kg; settings: in vivo
Outline: (§2)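 Mice dosed at 140 mg/kg and exposed to UV immediately after dosing. Irradiation ended at 4 h. Ear thickness (mm) was measured at 0 (pre-dose), 4, 24, 48, 72 and 96 h, left and right ears averaged, mean ± SEM. Comparison was against vehicle controls (0.5% aqueous sodium carboxymethylcellulose, 10 mL/kg) and against the 0 h reading.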

Mus musculus [5] = assay: Phototoxic effect in UV light irradiated mouse assessed as number of mouse bearing erythema at 140 mg/kg, after 96 hrs relative to control; assay type: ADME, organism-based; set-up: dose 140 mg/kg; settings: in vivo; outline: as §1
Mus musculus [6] = assay: Phototoxic effect in UV light irradiated mouse assessed as ear thickness at 140 mg/kg, after 72 hrs relative to control; assay type: ADME, organism-based; set-up: dose 140 mg/kg; settings: in vivo; outline: as §2
Mus musculus [7] = assay: Phototoxic effect in UV light irradiated mouse assessed as ear thickness at 140 mg/kg, after 4 hrs relative to control; assay type: ADME, organism-based; set-up: dose 140 mg/kg; settings: in vivo; outline: as §2
Mus musculus [8] = assay: Phototoxic effect in UV light irradiated mouse assessed as number of mouse bearing erythema at 140 mg/kg, after 24 hrs relative to control; assay type: ADME, organism-based; set-up: dose 140 mg/kg; settings: in vivo; outline: as §1
Mus musculus [9] = assay: Phototoxic effect in mouse assessed as number of mouse bearing erythema at 140 mg/kg administered before UV light exposure relative to control; assay type: ADME, organism-based; set-up: dose 140 mg/kg; settings: in vivo; outline: as §1
Mus musculus [10] = assay: Phototoxic effect in mouse assessed as ear thickness at 140 mg/kg administered before UV light exposure relative to control; assay type: ADME, organism-based; set-up: dose 140 mg/kg; settings: in vivo; outline: as §2
Mus musculus [11] = assay: Phototoxic effect in UV light irradiated mouse assessed as ear thickness at 140 mg/kg, after 48 hrs relative to control; assay type: ADME, organism-based; set-up: dose 140 mg/kg; settings: in vivo; outline: as §2
Mus musculus [12] = assay: Phototoxic effect in UV light irradiated mouse assessed as ear thickness at 140 mg/kg, after 96 hrs relative to control; assay type: ADME, organism-based; set-up: dose 140 mg/kg; settings: in vivo; outline: as §2
Mus musculus [13] = assay: Phototoxic effect in UV light irradiated mouse assessed as number of mouse bearing erythema at 140 mg/kg, after 72 hrs relative to control; assay type: ADME, organism-based; set-up: dose 140 mg/kg; settings: in vivo; outline: as §1
Mus musculus [14] = assay: Phototoxic effect in UV light irradiated mouse assessed as number of mouse bearing erythema at 140 mg/kg, after 48 hrs relative to control; assay type: ADME, organism-based; set-up: dose 140 mg/kg; settings: in vivo; outline: as §1
[15] = test system: Mycobacterium tuberculosis; assay: Antimycobacterial activity against Mycobacterium tuberculosis ATCC 35801 infected CD1 mouse lungs assessed as viable organisms at 50 mg/kg, ip after 35 days relative to control; assay type: functional; settings: route intraperitoneal
Outline: (§3)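 CD-1 mice infected intravenously with M. tuberculosis ATCC 35801; intraperitoneal treatment started 10 days after inoculation and continued for 10 days. At 35 days postinfection, spleens and right lungs were removed aseptically and viable organisms counted (log CFU). Counts were compared with vehicle-treated controls.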

[16] = test system: Mycobacterium tuberculosis; assay: Antimycobacterial activity against Mycobacterium tuberculosis ATCC 35801 infected CD1 mouse spleen assessed as viable organisms at 50 mg/kg, ip after 35 days relative to control; assay type: functional; settings: route intraperitoneal; outline: as §3

Work on `CC1COc2c(N3CCN(C(=O)C4COc5ccccc5O4)CC3)c(F)cc3c(=O)c(C(=O)O)cn1c23` (stereo not given) yielded an MIC99 [1] of 49.1 µM (≈ 25 µg/mL) and an MIC99 [2] of 12.3 µM (≈ 6.25 µg/mL).

With `CC1CN(c2c(F)cc3c(=O)c(C(=O)O)cn4c3c2OCC4C)CC(C)O1` (stereo not given) the MIC99 [1] was 4.14 µM (≈ 1.56 µg/mL), the IC50 (DNA gyrase subunit A) was over 133 µM and the IC50 (Vero) was over 166 µM. It also gave an MIC99 [2] of 4.14 µM (≈ 1.56 µg/mL).

For `CC1COc2c(N3CCC4(CC3)OCCO4)c(F)cc3c(=O)c(C(=O)O)cn1c23` (stereo not given), the Activity (Mus musculus [3]) was “Toxic”, the Activity (Mus musculus [4]) was 0.32 mm and the Activity (Mus musculus [5]) was “Non-toxic”. It also gave an MIC99 [1] of 3.86 µM (≈ 1.56 µg/mL), an IC50 (DNA gyrase subunit A) of 124 µM and an Activity (Mus musculus [6]) of 0.32 mm. The Activity (Mus musculus [7]) was 0.37 mm, the Activity (Mus musculus [8]) was “Toxic” and the IC50 (Vero) was 155 µM. For the same compound, the Activity (Mus musculus [9]) was “Non-toxic”, the Activity (Mus musculus [10]) was 0.34 mm and the Activity (Mus musculus [11]) was 0.31 mm. The MIC99 [2] was 0.47 µM (≈ 0.19 µg/mL) and the Activity (Mus musculus [12]) was 0.35 mm.

Work on `CC1COc2c(N3CCN(C(=O)c4ccco4)CC3)c(F)c([N+](=O)[O-])c3c(=O)c(C(=O)O)cn1c23` (stereo not given) yielded an MIC99 [1] of 3.21 µM (≈ 1.56 µg/mL), an IC50 (Vero) of 64.2 µM and an MIC99 [2] of 0.8 µM (≈ 0.389 µg/mL).

`CC1COc2c(N3CCC4(CC3)OCCO4)c(F)c([N+](=O)[O-])c3c(=O)c(C(=O)O)cn1c23` (stereo not given) gave an MIC99 [1] of 3.47 µM (≈ 1.56 µg/mL), an IC50 (Vero) of 139 µM and an MIC99 [2] of 0.21 µM (≈ 0.0944 µg/mL).

`CC1COc2c(N3CCN(Cc4ccc5c(c4)OCO5)CC3)c(F)cc3c(=O)c(C(=O)O)cn1c23` (stereo not given) showed an MIC99 [1] of 26 µM (≈ 12.5 µg/mL) and an MIC99 [2] of 6.5 µM (≈ 3.13 µg/mL).

`CC1COc2c(N3CCN(C(c4ccccc4)c4ccc(Cl)cc4)CC3)c(F)cc3c(=O)c(C(=O)O)cn1c23` (stereo not given) was tested, and the MIC99 [1] was 45.6 µM (≈ 25 µg/mL) and the MIC99 [2] was 5.71 µM (≈ 3.13 µg/mL).

With `CCn1cc(C(=O)O)c(=O)c2cc(F)c(N3CCNC(C)C3)c(F)c21` (stereo not given) [LOMEFLOXACIN] the Activity (Mus musculus [3]) was “Toxic”, the Activity (Mus musculus [4]) was 0.48 mm and the Activity (Mus musculus [13]) was “Toxic”. The Activity (Mus musculus [5]) was “Toxic”, the Activity (Mus musculus [14]) was “Toxic” and the Activity (Mus musculus [6]) was 0.64 mm. The Activity (Mus musculus [7]) was 0.4 mm, the Activity (Mus musculus [8]) was “Toxic” and the Activity (Mus musculus [9]) was “Non-toxic”. For the same compound, the Activity (Mus musculus [10]) was 0.31 mm, the Activity (Mus musculus [11]) was 0.53 mm and the Activity (Mus musculus [12]) was 0.6 mm.

Work on `CC1COc2c(N3CCC(n4c(=O)[nH]c5cc(Cl)ccc54)CC3)c(F)cc3c(=O)c(C(=O)O)cn1c23` (stereo not given) yielded an MIC99 [1] of 48.7 µM (≈ 25 µg/mL), an IC50 (Vero) of over 122 µM and an MIC99 [2] of 1.52 µM (≈ 0.78 µg/mL).

Work on `CC1COc2c(N3CCC(O)(c4ccc(Cl)cc4)CC3)c(F)cc3c(=O)c(C(=O)O)cn1c23` (stereo not given) yielded an MIC99 [1] of 26.4 µM (≈ 12.5 µg/mL) and an MIC99 [2] of 6.62 µM (≈ 3.13 µg/mL).

For `CC1COc2c(N3CCn4cc(C(=O)O)nc4C3)c(F)c(N)c3c(=O)c(C(=O)O)cn1c23` (stereo not given), the MIC99 [1] was 5.28 µM (≈ 2.34 µg/mL), the IC50 (Vero) was over 141 µM and the MIC99 [2] was 0.88 µM (≈ 0.39 µg/mL).

For `CC1COc2c(N3CCN(C)CC3)c(F)cc3c(=O)c(C(=O)O)cn1c23` (stereo not given) [OFLOXACIN], the MIC99 [1] was 2.16 µM (≈ 0.781 µg/mL), the Log10 cfu [15] was 6.61 and the IC50 (Vero) was over 155 µM. The Log10 cfu [16] was 7.61 and the MIC99 [2] was 2.16 µM (≈ 0.781 µg/mL).

With `CC1COc2c(N3CCSCC3)c(F)c([N+](=O)[O-])c3c(=O)c(C(=O)O)cn1c23` (stereo not given) the Activity (Mus musculus [3]) was “Non-toxic”, the Activity (Mus musculus [4]) was 0.29 mm and the Activity (Mus musculus [13]) was “Non-toxic”. For the same compound, the Activity (Mus musculus [5]) was “Non-toxic”, the Activity (Mus musculus [14]) was “Non-toxic” and the MIC99 [1] was 1.91 µM (≈ 0.782 µg/mL). It also gave an IC50 (DNA gyrase subunit A) of 122 µM, an Activity (Mus musculus [6]) of 0.28 mm and an Activity (Mus musculus [7]) of 0.28 mm. The Activity (Mus musculus [8]) was “Non-toxic”, the IC50 (Vero) was 153 µM and the Activity (Mus musculus [9]) was “Non-toxic”. For the same compound, the Activity (Mus musculus [10]) was 0.25 mm, the Activity (Mus musculus [11]) was 0.29 mm and the MIC99 [2] was 1.91 µM (≈ 0.782 µg/mL). It also gave an Activity (Mus musculus [12]) of 0.28 mm.

Compound `CC1COc2c(N3CCC(O)(c4ccc(Cl)cc4)CC3)c(F)c([N+](=O)[O-])c3c(=O)c(C(=O)O)cn1c23` (stereo not given) has an MIC99 [1] of 6.04 µM (≈ 3.13 µg/mL), an IC50 (Vero) of 60.4 µM and an MIC99 [2] of 1.51 µM (≈ 0.782 µg/mL).

With `CC1COc2c(N3CCN(Cc4ccc5c(c4)OCO5)CC3)c(F)c([N+](=O)[O-])c3c(=O)c(C(=O)O)cn1c23` (stereo not given) the MIC99 [1] was 1.48 µM (≈ 0.779 µg/mL), the IC50 (Vero) was 119 µM and the MIC99 [2] was 2.96 µM (≈ 1.56 µg/mL).

`CC1COc2c(N3CCN(C)C(c4ccccc4)C3)c(F)c([N+](=O)[O-])c3c(=O)c(C(=O)O)cn1c23` (stereo not given) was tested, and the MIC99 [1] was 6.49 µM (≈ 3.13 µg/mL), the IC50 (Vero) was 130 µM and the MIC99 [2] was 3.23 µM (≈ 1.56 µg/mL).
